Columns and labels:
MDA-MB-468 = test: Cytotoxicity against human MDA-MB-468 cells by SRB assay; assay type: functional, cell-based
Summary of the method: (§1)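 Cells grown in RPMI 1640 with 10% heat-inactivated FBS, 2 mmol/L glutamine, 10 mmol/L HEPES pH 7.4, 5% CO2, 37 °C; MCF-7/ADR also given 1 mmol/L pyruvate and 0.01 mg/mL insulin. Treated in triplicate with graded concentrations for 72 h at 37 °C, read by SRB. IC50 (50% growth inhibition vs control) by logit method; three independent experiments.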

PC-3 [1] = test: Cytotoxicity against human PC3 cells by SRB assay; assay type: functional, cell-based; summary of the method: as §1
SK-OV-3 [2] = test: Cytotoxicity against human SKOV3 cells by SRB assay; assay type: functional, cell-based; summary of the method: as §1
[3] = Cytotoxicity against human SW1116 cells after 72 hrs by […]; assay type: functional, cell-based; conditions: SW 1116, 72 h
Summary of the method: (§2)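 Cells grown at 37 °C in 5% CO2 in RPMI 1640 with 10% heat-inactivated FBS, glutamine, antibiotics and HEPES; MCF-7 medium also had sodium pyruvate and insulin. Cells in 96-well plates were treated in triplicate with graded concentrations for 72 h at 37 °C. Read-out was MTT for leukemia lines and SRB for solid-tumor lines. IC50 was set relative to control by the logit method, as mean ± SD of three independent experiments.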

HCT-116 = test: Cytotoxicity against human HCT116 cells after 72 hrs […]; assay type: functional, cell-based; conditions: HCT-116, 72 h; summary of the method: as §2
SGC-7901 = test: Cytotoxicity against human SGC7901 cells after 72 hrs by SRB assay; conditions: SGC-7901, 72 h
DU-145 = test: Cytotoxicity against human DU145 cells after 72 hrs by […]; assay type: functional, cell-based; conditions: DU-145, 72 h; summary of the method: as §2
Bel-7402 = test: Cytotoxicity against human Bel7402 cells after 72 hrs by […]; assay type: functional, cell-based; conditions: Bel-7402, 72 h; summary of the method: as §2
MDA-MB-231 = test: Cytotoxicity against human MDA-MB-231 cells after 72 hrs […]; assay type: functional, cell-based; conditions: MDA-MB-231, 72 h; summary of the method: as §2
SMMC-7721 = test: Cytotoxicity against human SMMC7721 cells after 72 hrs […]; assay type: functional, cell-based; conditions: SMMC-7721, 72 h; summary of the method: as §2
HCT-15 = test: Cytotoxicity against human HCT15 cells after 72 hrs […]; assay type: functional, cell-based; conditions: HCT-15, 72 h; summary of the method: as §2
MKN-28 = test: Cytotoxicity against human MKN28 cells after 72 hrs […]; assay type: functional, cell-based; conditions: MKN-28, 72 h; summary of the method: as §2
MOLT-4 = test: Cytotoxicity against human MOLT4 cells after 72 hrs by MTT assay; assay type: functional, cell-based; conditions: MOLT-4, 72 h; summary of the method: as §2
K562 = test: Cytotoxicity against human K562 cells after 72 hrs by MTT assay; assay type: functional, cell-based; conditions: K562, 72 h; summary of the method: as §2
[4] = Cytotoxicity against human Rh30 cells after 72 hrs by […]; assay type: functional, cell-based; conditions: SJRH30, 72 h; summary of the method: as §2
MCF7 = test: Cytotoxicity against human MCF7 cells after 72 hrs […]; assay type: functional, cell-based; conditions: MCF7, 72 h; summary of the method: as §2
A549 = test: Cytotoxicity against human A549 cells after 72 hrs by SRB assay; conditions: A549, 72 h
KB = test: Cytotoxicity against human KB cells after 72 hrs […]; assay type: functional, cell-based; summary of the method: as §2
U-251 = test: Cytotoxicity against human U251 cells after 72 hrs […]; assay type: functional, cell-based; conditions: U-251, 72 h; summary of the method: as §2
SK-OV-3 [5] = test: Cytotoxicity against human SKOV3 cells after 72 hrs by […]; assay type: functional, cell-based; conditions: SK-OV-3, 72 h; summary of the method: as §2
[6] = Cytotoxicity against human 786-O cells after 72 hrs […]; assay type: functional, cell-based; conditions: 786-0, 72 h; summary of the method: as §2
HeLa = test: Cytotoxicity against human HeLa cells after 72 hrs […]; assay type: functional, cell-based; summary of the method: as §2
[7] = Cytotoxicity against human HO8910 cells after 72 hrs by […]; assay type: functional, cell-based; conditions: HO-8910, 72 h; summary of the method: as §2
PC-3 [8] = test: Cytotoxicity against human PC3 cells after 72 hrs by […]; assay type: functional, cell-based; conditions: PC-3, 72 h; summary of the method: as §2

**Q.** Which IC50 (MDA-MB-468) does the source give for `CC(C)[C@]12O[C@H]1[C@@H]1O[C@]13[C@]1(O[C@H]1C=C1C4=C(CC[C@@]13C)C(=O)OC4)[C@]21CO1` here?
**A.** 1140 nM

**Q.** What about the IC50 (PC-3 [1]) of the same compound?
**A.** 1800 nM

**Q.** And the IC50 (SK-OV-3 [2])?
**A.** 570 nM

**Q.** Which IC50 [3] does the source give for `CC(C)[C@]12O[C@H]1[C@@H]1O[C@]13[C@]1(O[C@H]1C[C@H]1C4=C(CC[C@@]13C)C(=O)OC4)[C@@H]2O` [TRIPTOLIDE] here?
**A.** 52 nM

**Q.** And the IC50 (HCT-116)?
**A.** 10 nM

**Q.** What about the IC50 (SGC-7901) of the same compound?
**A.** 15 nM

**Q.** And the IC50 (DU-145)?
**A.** 24 nM

**Q.** And the IC50 (Bel-7402)?
**A.** 20 nM

**Q.** And the IC50 (MDA-MB-231)?
**A.** 24 nM

**Q.** And the IC50 (SMMC-7721)?
**A.** 18 nM

**Q.** What about the IC50 (HCT-15) of the same compound?
**A.** 29 nM

**Q.** And the IC50 (MKN-28)?
**A.** 200 nM

**Q.** And the IC50 (MDA-MB-468)?
**A.** 10 nM

**Q.** What about the IC50 (MOLT-4) of the same compound?
**A.** 17 nM

**Q.** And the IC50 (K562)?
**A.** 50 nM

**Q.** What about the IC50 [4] of the same compound?
**A.** 14 nM

**Q.** What about the IC50 (MCF7) of the same compound?
**A.** 19 nM

**Q.** And the IC50 (A549)?
**A.** 59 nM

**Q.** And the IC50 (KB)?
**A.** 43 nM

**Q.** What about the IC50 (U-251) of the same compound?
**A.** 49 nM

**Q.** What about the IC50 (SK-OV-3 [5]) of the same compound?
**A.** 10 nM

**Q.** And the IC50 [6]?
**A.** 22 nM

**Q.** What about the IC50 (PC-3 [1]) of the same compound?
**A.** 20 nM

**Q.** What about the IC50 (SK-OV-3 [2]) of the same compound?
**A.** 9 nM

**Q.** What about the IC50 (HeLa) of the same compound?
**A.** 47 nM

**Q.** And the IC50 [7]?
**A.** 28 nM

**Q.** And the IC50 (PC-3 [8])?
**A.** 43 nM

**Q.** Which IC50 (MDA-MB-468) does the source give for `CC(C)[C@]12O[C@H]1[C@@H]1O[C@]13[C@]1(O[C@H]1C[C@H]1C4=C(CC[C@@]13C)C(=O)OC4)[C@@]21CO1` here?
**A.** 1920 nM

**Q.** What about the IC50 (PC-3 [1]) of the same compound?
**A.** 2700 nM

**Q.** And the IC50 (SK-OV-3 [2])?
**A.** 1560 nM

**Q.** With `CC(C)[C@]12O[C@H]1[C@@H]1O[C@]13[C@]1(O[C@H]1C[C@H]1C4=C(CC[C@@]13C)C(=O)OC4)[C@H]2O` [EPITRIPTOIIDE] as the compound, how does the IC50 (MDA-MB-468) read?
**A.** 1320 nM

**Q.** And the IC50 (PC-3 [1])?
**A.** 1600 nM

**Q.** What about the IC50 (SK-OV-3 [2]) of the same compound?
**A.** 790 nM

**Q.** With `CC(C)[C@]12O[C@H]1[C@@H]1O[C@@]13[C@@]1(C)CCC4=C(COC4=O)[C@]1(O)C[C@@H]1O[C@@]13[C@]21CO1` as the compound, how does the IC50 (MDA-MB-468) read?
**A.** 2370 nM

**Q.** What about the IC50 (PC-3 [1]) of the same compound?
**A.** 7340 nM

**Q.** What about the IC50 (SK-OV-3 [2]) of the same compound?
**A.** 1860 nM

Reference: ChEMBL document CHEMBL1151957, “Design and synthesis of novel C14-hydroxyl substituted triptolide derivatives as potential selective antitumor agents” (J Med Chem, 2009)
